The values that follow come from ChEMBL document CHEMBL3046238, “Synthesis and biological activity evaluation of 1,2,3-thiadiazole derivatives as potential elicitors with highly systemic acquired resistance” (2009).

Common to all, as to assay type: functional
For assay [1], the system named is Tobacco mosaic virus. Put plainly: Induction of systemic acquired resistance against Tobacco mosaic virus (TMV) in tobacco plants exposed to 1000 ug/mL compound through irrigation based soil treatment followed by 7 days culture under green house conditions assessed as inhibition of viral growth in leaves infected with Tobacco mosaic virus (TMV) measured 72 hr post viral infection by half-leaf juice rubbing method. Further details: scale not given: the % may be the effect or the level left. A digest of the protocol:
(§1)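 Tobacco plants received compound by leaf spray or by soil irrigation, with double-distilled water as CK. Newly grown leaves were then rub-inoculated with TMV (5.88×10-2 μg/mL), and plants were kept at 25 °C for 72 h. Lesions on inoculated leaves were counted. Inhibition = (CK−A)/CK×100 from mean lesion numbers versus control.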

Assay [2] has as its system Tobacco mosaic virus. Kind of assay: Induction of systemic acquired resistance against Tobacco mosaic virus (TMV) in tobacco plants exposed to 50 ug/mL compound through irrigation based soil treatment followed by 7 days culture under green house conditions assessed as inhibition of viral growth in leaves infected with Tobacco mosaic virus (TMV) measured 72 hr post viral infection by half-leaf juice rubbing method. Further details: scale not given: the % may be the effect or the level left. Put shortly:
as §1

Assay [3] has as its system Tobacco mosaic virus. Kind of assay: In vivo antiviral activity against Tobacco mosaic virus (TMV) infected tobacco leaves exposed to 10 ug/mL for 20 min assessed as inhibition of viral growth measured 72 hr post compound treatment compound by half-leaf juice rubbing method.
Assay [4] concerns Tobacco mosaic virus. Put plainly: Induction of systemic acquired resistance against Tobacco mosaic virus (TMV) in tobacco plants exposed to 100 ug/mL compound through leaf spray followed by 7 days culture under green house conditions assessed as inhibition of viral growth in leaves infected with Tobacco mosaic virus (TMV) measured 72 hr post viral infection by half-leaf juice rubbing method. Also on record: scale not given: the % may be the effect or the level left. A digest of the protocol:
as §1

Assay [5] deals with Tobacco mosaic virus. Kind of assay: Induction of systemic acquired resistance against Tobacco mosaic virus (TMV) in tobacco plants exposed to 500 ug/mL compound through leaf spray followed by 7 days culture under green house conditions assessed as inhibition of viral growth in leaves infected with Tobacco mosaic virus (TMV) measured 72 hr post viral infection by half-leaf juice rubbing method. Also on record: scale not given: the % may be the effect or the level left. A digest of the protocol: as §1

Assay [6] deals with Tobacco mosaic virus. Kind of assay: Antiviral activity against Tobacco mosaic virus (TMV) infected tobacco leaves exposed to 1000 ug/mL for 20 min assessed as inhibition of viral growth measured 72 hr post compound treatment compound by half-leaf juice rubbing method. Put shortly: (§2)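 Half-leaf method on tobacco. A fresh leaf from a plant at the 5-6 leaf age was rub-inoculated with TMV (5.88×10-2 μg/mL) and cut along the main vein. One half was immersed in compound solution and the other in double-distilled water, each for 20 min. Halves were kept at 25 °C and 100% humidity for 72 h, then lesions were counted. Three replicates were run. Inhibition = (CK−A)/CK×100 from mean lesion numbers.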

The subject of assay [7] is Tobacco mosaic virus. Kind of assay: Antiviral activity against Tobacco mosaic virus (TMV) infected tobacco leaves exposed to 500 ug/mL for 20 min assessed as inhibition of viral growth measured 72 hr post compound treatment compound by half-leaf juice rubbing method. Put shortly:
as §2

Assay [8] deals with Tobacco mosaic virus. Kind of assay: Induction of systemic acquired resistance against Tobacco mosaic virus (TMV) in tobacco plants exposed to 500 ug/mL compound through irrigation based soil treatment followed by 7 days culture under green house conditions assessed as inhibition of viral growth in leaves infected with Tobacco mosaic virus (TMV) measured 72 hr post viral infection by half-leaf juice rubbing method. Also on record: scale not given: the % may be the effect or the level left. A digest of the protocol:
as §1

Assay [9] deals with Tobacco mosaic virus. Kind of assay: Induction of systemic acquired resistance against Tobacco mosaic virus (TMV) in tobacco plants exposed to 50 ug/mL compound through leaf spray followed by 7 days culture under green house conditions assessed as inhibition of viral growth in leaves infected with Tobacco mosaic virus (TMV) measured 72 hr post viral infection by half-leaf juice rubbing method. Further details: scale not given: the % may be the effect or the level left. Put shortly:
as §1

Assay [10] deals with Tobacco mosaic virus. Kind of assay: Antiviral activity against Tobacco mosaic virus (TMV) infected tobacco leaves exposed to 100 ug/mL for 20 min assessed as inhibition of viral growth measured 72 hr post compound treatment compound by half-leaf juice rubbing method. A digest of the protocol: as §2
For assay [11], the system named is Puccinia triticina. Kind of assay: Antifungal activity against Puccinia triticina inoculated on 500 ug/mL compound pre-treated wheat plants with 3 to 5 leaves assessed as growth inhibition. Put shortly: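 Healthy wheat plants at the 3-5 leaf stage were sprayed with compound (500 μg/mL) and then inoculated with spores. Inhibition percentage was calculated against the corresponding spore stack.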

Assay [12] deals with Tobacco mosaic virus. Kind of assay: In vivo antiviral activity against Tobacco mosaic virus (TMV) infected tobacco leaves exposed to 50 ug/mL for 20 min assessed as inhibition of viral growth measured 72 hr post compound treatment compound by half-leaf juice rubbing method. A digest of the protocol: as §2
The subject of assay [13] is Tobacco mosaic virus. Kind of assay: Induction of systemic acquired resistance against Tobacco mosaic virus (TMV) in tobacco plants exposed to 10 ug/mL compound through irrigation based soil treatment followed by 7 days culture under green house conditions assessed as inhibition of viral growth in leaves infected with Tobacco mosaic virus (TMV) measured 72 hr post viral infection by half-leaf juice rubbing method. Further details: scale not given: the % may be the effect or the level left. Put shortly: (§3)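 Tobacco plants receive compound either as leaf spray or as soil irrigation. Newly grown leaves are then rubbed with TMV (5.88 × 10-2 μg/mL). Plants are held 72 h at 25 °C and viral lesions are counted. Inhibition ratio = (CK − A)/CK × 100, from mean lesion numbers versus control. Water is CK; tiadinil and BTH are positive controls.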

In assay [14] the test system is Tobacco mosaic virus. Put plainly: In vivo antiviral activity against Tobacco mosaic virus (TMV) infected tobacco leaves exposed to 100 ug/mL for 20 min assessed as inhibition of viral growth measured 72 hr post compound treatment compound by half-leaf juice rubbing method. Put shortly: as §2
Assay [15] deals with Tobacco mosaic virus. Kind of assay: Induction of systemic acquired resistance against Tobacco mosaic virus (TMV) in tobacco plants exposed to 100 ug/mL compound through irrigation based soil treatment followed by 7 days culture under green house conditions assessed as inhibition of viral growth in leaves infected with Tobacco mosaic virus (TMV) measured 72 hr post viral infection by half-leaf juice rubbing method. Also on record: scale not given: the % may be the effect or the level left. A digest of the protocol: as §1

Assay [16] deals with Tobacco mosaic virus. Kind of assay: Induction of systemic acquired resistance against Tobacco mosaic virus (TMV) in tobacco plants exposed to 10 ug/mL compound through leaf spray followed by 7 days culture under green house conditions assessed as inhibition of viral growth in leaves infected with Tobacco mosaic virus (TMV) measured 72 hr post viral infection by half-leaf juice rubbing method. Further details: scale not given: the % may be the effect or the level left. Put shortly: as §3

The subject of assay [17] is Tobacco mosaic virus. Put plainly: Induction of systemic acquired resistance against Tobacco mosaic virus (TMV) in tobacco plants exposed to 1000 ug/mL compound through leaf spray followed by 7 days culture under green house conditions assessed as inhibition of viral growth in leaves infected with Tobacco mosaic virus (TMV) measured 72 hr post viral infection by half-leaf juice rubbing method. Also on record: scale not given: the % may be the effect or the level left. Put shortly:
as §1

Assay [18] relates to Tobacco mosaic virus. Kind of assay: In vivo antiviral activity against Tobacco mosaic virus (TMV) infected tobacco leaves exposed to 500 ug/mL for 20 min assessed as inhibition of viral growth measured 72 hr post compound treatment compound by half-leaf juice rubbing method. A digest of the protocol: as §2
Assay [19] has as its system Tobacco mosaic virus. Kind of assay: Antiviral activity against Tobacco mosaic virus (TMV) infected tobacco leaves exposed to 10 ug/mL for 20 min assessed as inhibition of viral growth measured 72 hr post compound treatment compound by half-leaf juice rubbing method. A digest of the protocol: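 Direct (in vitro) anti-TMV test by half-leaf method. A tobacco leaf at 5-6 leaf age is rubbed with TMV (5.88 × 10-2 μg/mL) and cut along the main vein. One half is immersed in compound and the other in double-distilled water for 20 min. Halves are kept 72 h at 25 °C and 100% humidity, then lesions are counted. Inhibition is derived from mean lesion numbers on the two halves. Triplicates; DHT is the positive control.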

In assay [20] the test system is Tobacco mosaic virus. Put plainly: Antiviral activity against Tobacco mosaic virus (TMV) infected tobacco leaves exposed to 50 ug/mL for 20 min assessed as inhibition of viral growth measured 72 hr post compound treatment compound by half-leaf juice rubbing method. Put shortly:
as §2

With `CSC(=O)c1cccc2nnsc12` [ACIBENZOLAR-S-METHYL], the Activity in assay [1] is recorded as 98%; in assay [2], 92%; in assay [4], 95%; in assay [5], 95%; in [8], 95%; in assay [9], 92%. Also, the Activity in [13] is reported as 63%; in assay [15] it was 96%; in assay [16] it was 50%; in assay [17] it was 97%. The “growth inhibition (GI)” value in assay [3] was found to be 6%; in [6], 8%; in assay [7], 4%; in assay [10] it was 2%; in assay [11], 0%; in [12], 15%. Further, the “growth inhibition (GI)” value in assay [14] is listed as 10%; in [18], 8%; in assay [19], 0%; in [20] it was 0%.
